According to ChEMBL document CHEMBL5724801, “EUbOPEN Chemogenomics Library - Multiplex” (2024):
Several values for one entry are separate records, joined by “and”; a condition that tells them apart may be missing. Identical values can stand only once.

How the values were obtained:
HEK-293T = test: Multiplex assay against HEK293T; assay type: toxicity, cell-based; settings: human
In short: (§1)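 Live cells were stained at seeding with Hoechst33342, BioTracker Green Microtubule Cytoskeleton Dye, MitoTracker Red and Annexin V Alexa Fluor 680, then imaged on a CQ1 microscope at 37°C and 5% CO2 after compound addition. CellPathfinder machine-learning gating split cells into Hoechst high-intensity objects or normal cells. Normal cells were split into healthy, pyknosed or fragmented nuclei, and pyknosed cells into mitotic or apoptotic. Tubulin, mitochondrial-mass and membrane-permeability phenotypes are per cents of healthy-nucleus cells.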

U2OS = test: Multiplex assay against U2OS; assay type: toxicity, cell-based; settings: human; in short: as §1
[1] = 24 h, 1 µM, compound concentration 1 uM
[2] = 24 h, 10 µM, compound concentration 10 uM
[3] = 48 h, 1 µM, compound concentration 1 uM
[4] = 48 h, 10 µM, compound concentration 10 uM
[5] = 12 h, 1 µM, compound concentration 1 uM
[6] = 12 h, 10 µM, compound concentration 10 uM

CCNC1(C(N)=O)CCN(c2ncnc3c2nc(-c2ccccc2Cl)n3-c2ccc(Cl)cc2)CC1 [OTENABANT]
Total Cell Count (HEK-293T; [1]): 474 and 442
Population Apoptotic (%) (HEK-293T; [2]): 40% and 64%
Population Fragmented Nuclei (%) (HEK-293T; [2]): 8% and 6%
Population Healthy Nuclei (%) (HEK-293T; [2]): 71% and 77%
Population Hoechst High Intensity Objects (%) (HEK-293T; [2]): 17% and 13%
Population Membrane Permeable-Phenotype (%) (HEK-293T; [2]): 1% and 0%
Population Mitochondria Different-Phenotype (%) (HEK-293T; [2]): 79% and 95%
Population Mitotic Cells (%) (HEK-293T; [2]): 59% and 35%
Population Normal (%) (HEK-293T; [2]): 82% and 86%
Population Pyknosed Nuclei (%) (HEK-293T; [2]): 19% and 15%
Population Tubulin-Different-Phenotype (%) (HEK-293T; [2]): 56% and 53%
Total Cell Count (HEK-293T; [2]): 452 and 283
Population Apoptotic (%) (HEK-293T; [3]): 34% and 32%
Population Fragmented Nuclei (%) (HEK-293T; [3]): 12% and 8%
Population Healthy Nuclei (%) (HEK-293T; [3]): 78% and 82%
Population Hoechst High Intensity Objects (%) (HEK-293T; [3]): 4%
Population Membrane Permeable-Phenotype (%) (HEK-293T; [3]): 1% and 0%
Population Mitochondria Different-Phenotype (%) (HEK-293T; [3]): 29% and 30%
Population Mitotic Cells (%) (HEK-293T; [3]): 65% and 68%
Population Normal (%) (HEK-293T; [3]): 95%
Population Pyknosed Nuclei (%) (HEK-293T; [3]): 9% and 8%
Population Tubulin-Different-Phenotype (%) (HEK-293T; [3]): 30%
Total Cell Count (HEK-293T; [3]): 766 and 604
Population Apoptotic (%) (HEK-293T; [4]): 52% and 70%
Population Fragmented Nuclei (%) (HEK-293T; [4]): 13% and 10%
Population Healthy Nuclei (%) (HEK-293T; [4]): 71% and 77%
Population Hoechst High Intensity Objects (%) (HEK-293T; [4]): 16% and 14%
Population Membrane Permeable-Phenotype (%) (HEK-293T; [4]): 2% and 0%
Population Mitochondria Different-Phenotype (%) (HEK-293T; [4]): 78% and 89%
Population Mitotic Cells (%) (HEK-293T; [4]): 47% and 29%
Population Normal (%) (HEK-293T; [4]): 83% and 85%
Population Pyknosed Nuclei (%) (HEK-293T; [4]): 15% and 12%
Population Tubulin-Different-Phenotype (%) (HEK-293T; [4]): 66% and 57%
Total Cell Count (HEK-293T; [4]): 560 and 325
Population Apoptotic (%) (U2OS; [5]): 77% and 85%
Population Fragmented Nuclei (%) (U2OS; [5]): 30% and 17%
Population Healthy Nuclei (%) (U2OS; [5]): 60% and 74%
Population Hoechst High Intensity Objects (%) (U2OS; [5]): 3% and 2%
Population Membrane Permeable-Phenotype (%) (U2OS; [5]): 13% and 11%
Population Mitotic Cells (%) (U2OS; [5]): 22% and 14%
Population Normal (%) (U2OS; [5]): 96% and 97%
Population Pyknosed Nuclei (%) (U2OS; [5]): 9% and 7%
Population Tubulin-Different-Phenotype (%) (U2OS; [5]): 4% and 10%
Total Cell Count (U2OS; [5]): 254 and 93
Population Apoptotic (%) (U2OS; [6]): 58% and 70%
Population Fragmented Nuclei (%) (U2OS; [6]): 31% and 21%
Population Healthy Nuclei (%) (U2OS; [6]): 48% and 60%
Population Hoechst High Intensity Objects (%) (U2OS; [6]): 6% and 0%
Population Membrane Permeable-Phenotype (%) (U2OS; [6]): 81% and 65%
Population Mitochondria Different-Phenotype (%) (U2OS; [6]): 63% and 73%
Population Mitotic Cells (%) (U2OS; [6]): 41% and 30%
Population Normal (%) (U2OS; [6]): 93% and 99%
Population Pyknosed Nuclei (%) (U2OS; [6]): 19% and 18%
Population Tubulin-Different-Phenotype (%) (U2OS; [6]): 89% and 76%
Total Cell Count (U2OS; [6]): 211 and 112
Population Apoptotic (%) (U2OS; [1]): 79% and 80%
Population Fragmented Nuclei (%) (U2OS; [1]): 26% and 24%
Population Healthy Nuclei (%) (U2OS; [1]): 61% and 62%
Population Hoechst High Intensity Objects (%) (U2OS; [1]): 3% and 4%
Population Membrane Permeable-Phenotype (%) (U2OS; [1]): 11% and 15%
Population Mitochondria Different-Phenotype (%) (U2OS; [1]): 5% and 15%
Population Mitotic Cells (%) (U2OS; [1]): 20%
Population Normal (%) (U2OS; [1]): 96% and 95%
Population Pyknosed Nuclei (%) (U2OS; [1]): 11% and 13%
Population Tubulin-Different-Phenotype (%) (U2OS; [1]): 7% and 5%
Total Cell Count (U2OS; [1]): 308 and 120
Population Apoptotic (%) (U2OS; [2]): 69% and 80%
Population Fragmented Nuclei (%) (U2OS; [2]): 29% and 28%
Population Healthy Nuclei (%) (U2OS; [2]): 49% and 53%
Population Hoechst High Intensity Objects (%) (U2OS; [2]): 3%
Population Membrane Permeable-Phenotype (%) (U2OS; [2]): 55% and 47%
Population Mitochondria Different-Phenotype (%) (U2OS; [2]): 75% and 72%
Population Mitotic Cells (%) (U2OS; [2]): 30% and 20%
Population Normal (%) (U2OS; [2]): 96%
Population Pyknosed Nuclei (%) (U2OS; [2]): 20% and 18%
Population Tubulin-Different-Phenotype (%) (U2OS; [2]): 78% and 62%
Total Cell Count (U2OS; [2]): 218 and 137
Population Apoptotic (%) (U2OS; [3]): 86% and 52%
Population Fragmented Nuclei (%) (U2OS; [3]): 24% and 16%
Population Healthy Nuclei (%) (U2OS; [3]): 64% and 69%
Population Hoechst High Intensity Objects (%) (U2OS; [3]): 1% and 4%
Population Membrane Permeable-Phenotype (%) (U2OS; [3]): 7% and 13%
Population Mitochondria Different-Phenotype (%) (U2OS; [3]): 4% and 10%
Population Normal (%) (U2OS; [3]): 98% and 95%
Population Pyknosed Nuclei (%) (U2OS; [3]): 10% and 14%
Population Tubulin-Different-Phenotype (%) (U2OS; [3]): 3% and 9%
Population Apoptotic (%) (U2OS; [4]): 86% and 80%
Population Fragmented Nuclei (%) (U2OS; [4]): 32% and 29%
Population Healthy Nuclei (%) (U2OS; [4]): 43% and 45%
Population Hoechst High Intensity Objects (%) (U2OS; [4]): 7% and 10%
Population Membrane Permeable-Phenotype (%) (U2OS; [4]): 49% and 43%
Population Mitochondria Different-Phenotype (%) (U2OS; [4]): 55% and 66%
Population Mitotic Cells (%) (U2OS; [4]): 13% and 20%
Population Normal (%) (U2OS; [4]): 92% and 89%
Population Pyknosed Nuclei (%) (U2OS; [4]): 23% and 24%
Population Tubulin-Different-Phenotype (%) (U2OS; [4]): 51% and 49%
Total Cell Count (U2OS; [4]): 269 and 138
